Results taken from paper PMC4096303 (Journal of the American Chemical Society, 2013).
Blank lines part the entries; values can stand above or below the compound they belong to.

How the values were obtained:
[1] = Parallel Artificial Membrane Permeability Assay adapted for BBB; assay type: in vitro ADME; conditions: PAMPA-BBB, 25 µM, pH 7.4, 4 h, ambient temperature
Procedure, shortened: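 Test compound diluted in Prisma HT buffer, pH 7.4, to 25 µM final (1% DMSO) in donor wells, 11–12 replicates per compound. Acceptor PVDF filter coated with BBB-1 lipid; brain sink buffer in acceptor wells. Sandwich held 4 h at ambient temperature, unstirred. Absorbance read on a plate reader; −logPe averaged by software.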

[2] = UV-vis variable-pH titration; assay type: physicochemical; conditions: for pKa: Acidity constant (pKa), pH range 2–8
Procedure, shortened: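 Test compound (50 µM) in 100 mM NaCl, 10 mM NaOH (pH 12) titrated with small HCl aliquots, recording at least 30 UV–vis spectra over pH 2–8. Acidity constants fitted from the spectra; speciation diagram modelled to give the species distribution at pH 7.4.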

[3] = Solution speciation studies of Cu; assay type: binding; conditions: pH 7.4, based on concentration of unchelated Cu(II)
Procedure, shortened: (§1)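 Ligand and metal chloride mixed at M(II):L = 1:2: CuCl2 25 µM, or ZnCl2 50 or 250 µM depending on ligand. Titrated with small HCl aliquots, recording at least 30 UV–vis spectra over pH 2–9. Stability constants fitted from the spectra; speciation diagrams modelled to give metal-free Cu(II) or Zn(II) at pH 7.4.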

[4] = Solution speciation studies of Zn; assay type: binding; conditions: pH 7.4, based on concentration of unchelated Zn(II)
Procedure, shortened: as §1

[5] = Metal selectivity competition experiments by UV-vis; assay type: binding; conditions: stoichiometric ratios; 50 µM ligand, pH 7.4
Procedure, shortened: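 Ligand at 50 µM (1% DMSO) in Chelex-treated 20 mM HEPES, pH 7.4, 150 mM NaCl. It was first given 1 or 20 equiv of MgCl2, CaCl2, MnCl2, FeCl2, CoCl2, NiCl2 or CuCl2, then ZnCl2 (50 µM). Fe(II) samples were kept anaerobic by N2 purge. UV–vis spectra were recorded after 5 min at room temperature.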

[6] = tested on: N2aAPPswe or N2a cells; test: Cell viability by MTT assay, Aβ- or metal-Aβ-induced toxicity; assay type: cell-based, murine; conditions: 10 µM, 24 h, both N2a and N2aAPPswe cells
Procedure, shortened: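 Cells kept at 37 °C under 5% CO2 and seeded at 15 000 cells/well. Given CuCl2 or ZnCl2 (10 µM) plus test compound (10 µM final, 1% DMSO) for 24 h. MTT was added for 4 h at 37 °C and formazan dissolved overnight in acidic DMF/SDS. Absorbance read at 600 nm; viability expressed relative to DMSO-only cells; n = 3.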

[7] = 2-Deoxyribose assay; assay type: biochemical; conditions: ligand 125 µM, CuCl2 10 µM, absence and presence of Aβ (freshly prepared and aggregated)
[8] = Trolox equivalent antioxidant capacity; assay type: biochemical; conditions: ABTS cation radicals in EtOH, factor
[9] = TEAC assay with cell lysates; assay type: biochemical; conditions: M17 human neuroblastoma cell lysates, relative to Trolox
Procedure, shortened: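 M17 cells grown in 1:1 MEM/F12K with 10% FBS and penicillin/streptomycin to 80–90% confluence. Washed and harvested in cold PBS, pelleted, then sonicated on ice in 5 mM potassium phosphate pH 7.4 (0.9% NaCl, 0.1% glucose) and cleared at 10 000g, 4 °C. Supernatant mixed with test compound (0.045–0.330 mM), metmyoglobin, ABTS and H2O2; 5 min at room temperature; A750 read. TEAC taken as slope ratio versus Trolox; triplicate.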

[10] = Brain uptake study; assay type: in vivo, male CD1 mice; conditions: male, CD1, mouse, oral, 10 mg/kg
Procedure, shortened: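 Single 10 mg/kg oral gavage dose in sterile water to male CD1 mice, n = 3. Blood was drawn 5 min post-dose by retro-orbital or cardiac puncture into K2EDTA. Plasma was spun at 2000g for 5 min at 4 °C. Samples underwent protein precipitation and LC-MS/MS; LLOQ 1 ng/mL plasma, 4 ng/mL brain.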

[11] = In vitro metabolic stability, human liver microsomes; assay type: in vitro ADME
Procedure, shortened: (§2)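 Liver microsomes incubated with test compound at 1 µM, 37 °C, with ketanserin as reference compound; half-life (t1/2) determined.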

[12] = In vitro metabolic stability, rat liver microsomes; assay type: in vitro ADME
Procedure, shortened: as §2

[13] = In vitro metabolic stability, mouse liver microsomes; assay type: in vitro ADME
Procedure, shortened: as §2

[14] = target: Aβ42 (Homo sapiens, UniProt P05067); test: Ion mobility-mass spectrometry of early Aβ42 oligomerization; assay type: biochemical; conditions: IM–MS
Procedure, shortened: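 Lyophilized Aβ42 dissolved in 10 mM ammonium acetate, pH 7.4, to a final peptide concentration of 10 µM. Analysed by ion mobility on a traveling-wave Q-TOF mass spectrometer.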

[15] = target: Aβ40/Aβ42 (Homo sapiens, UniProt P05067); test: Aβ aggregation inhibition experiment; assay type: biochemical; conditions: Aβ 25 µM
Procedure, shortened: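 Aβ stock made in 1% NH4OH, diluted with ddH2O and quantified by A280. Test compound (50 µM, 1% DMSO) added with or without CuCl2/ZnCl2 (25 µM), 37 °C, constant agitation, 4, 8, 24 h. Read by 10–20% Tris–tricine gel, nitrocellulose transfer, anti-Aβ 6E10 Western blot, and TEM.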

[16] = tested on: preformed aggregates of Aβ and metal–Aβ; test: Aβ disaggregation experiment; assay type: biochemical; conditions: aggregates preformed 24 h, compound 50 µM, gel/TEM
Procedure, shortened: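 Aβ40 or Aβ42 (25 µM) in Chelex-treated HEPES/NaCl buffer, pH 6.6 for Cu(II) or 7.4 for Zn(II), with or without CuCl2 or ZnCl2 (25 µM). Aggregated 24 h at 37 °C with agitation. Test compound then added (50 µM) and incubated 4, 8 and 24 h at 37 °C with agitation. Analysed by Tris–tricine gel/Western blot (6E10 antibody) and by uranyl acetate-stained TEM.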

Sequence of Aβ42 (P05067 672-713): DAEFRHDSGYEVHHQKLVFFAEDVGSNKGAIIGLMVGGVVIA
Sequence of Aβ40/Aβ42 (P05067 672-711 limits assumed): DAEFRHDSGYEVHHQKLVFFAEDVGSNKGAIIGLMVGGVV

SMILES: CN(C)c1ccc(O)c(CNc2cccc3ccc(CO)nc23)c1 [ML, 4-(dimethylamino)-2-(((2-(hydroxymethyl)quinolin-8-yl)-amino)-methyl)phenol]
−logPe [1]: 4.49 (±0.01)
pKa ([2]; first of three printed): 2.63
pKa ([2]; second of three printed): 3.97
pKa ([2]; third of three printed): 6.23
Neutral form at physiological pH ([2]; pH 7.4, solution speciation diagram based on the acidity constants): ca. 94%
Dissociation constant (Kd) with Cu(II) [3]: picomolar range
Dissociation constant (Kd) with Zn(II) [4]: nanomolar range
Selectivity toward Zn(II) over other divalent metal ions [5]: relatively selective for Zn(II) over Mg(II), Ca(II), or Mn(II)
Cell survival, compound with and without metal ions (no Aβ) [6]: ca. 85%
Copper-mediated generation of hydroxyl radicals [7]: significantly reduced
Free radical scavenging (TEAC) in solution relative to DAP, 1 and Trolox [8]: ca. 2.6
Antioxidant capacity (TEAC value) in cell lysates [9]: 1.41 ± 0.15
concentration at 5 min ([10]; brain): 14.3 ± 4 ng/g
concentration at 5 min ([10]; plasma): 5.91 ± 1.24 ng/mL
half-life at 1 µM [11]: < 30 min
half-life at 1 µM [12]: < 30 min
half-life at 1 µM [13]: < 30 min
Inhibition of Aβ42 dodecamer formation ([14]; 1:5 mixture of Aβ42 and ML): completely
Inhibition of Aβ42 hexamer formation ([14]; 1:5 mixture of Aβ42 and ML): partially
Disaggregation of preformed Aβ42 dodecamers ([14]; Aβ42 on ice ca. 4 h, then ML added (1:5)): disaggregates preformed dodecamers
Effect on metal-induced Aβ aggregation ([15]; CuCl2 or ZnCl2 25 µM, compound 50 µM, 37 °C): noticeable effects on the modulation of metal-induced Aβ aggregation
Effect on metal-free Aβ40/Aβ42 aggregation ([15]; compound 50 µM, 4, 8, 24 h, 37 °C): could direct the production of Aβ species with a wide range of MW
Effect on preformed metal-free and metal-treated Aβ aggregates [16]: could transform preformed aggregates into relatively smaller, amorphous conformations

SMILES: Cc1c(C)c2c(c(C)c1O)CCC(C)(C(=O)O)O2 (stereo not drawn) [Trolox, 6-hydroxy-2,5,7,8-tetramethylchroman-2-carboxylic acid]
Antioxidant capacity (TEAC value) in cell lysates [9]: 1.00 ± 0.08

−logPe [1]: 4.70 (±0.01)
Dissociation constant (Kd) with Cu(II) [3]: micromolar range
Dissociation constant (Kd) with Zn(II) [4]: micromolar range
SMILES: Nc1cccc2ccc(CO)nc12 [Compound 1, (8-aminoquinolin-2-yl)methanol, reference compound]
Antioxidant capacity (TEAC value) in cell lysates [9]: 0.86 ± 0.10
Effect on preformed metal-free and metal-treated Aβ aggregates [16]: no discernible difference

SMILES: CN(C)c1ccc(O)cc1 [DAP, 4-(dimethylamino)phenol, reference compound]
Effect on Zn(II)-triggered Aβ aggregation ([15]; ZnCl2 25 µM, compound 50 µM, pH 7.4): influenced Zn(II)-triggered Aβ aggregation, similar to ML
